IMP-1 inh: blocks Pseudomonas aeruginosa IMP-1 metallo-beta-lactamase; purified IMP-1, nitrocefin hydrolysis, epi-absorbance fluorescence; inhibition, % at 5.6 µM; 290,000 compounds, 0.45% hits;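 active = inhibition above the mean plus 3 SD of all compounds in the same screening run, cut at about 4.5% in these data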;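 note: 0% = IMP-1 with DMSO and 100% = DMSO wells lacking enzyme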
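System: purified IMP-1; amount: IMP-1 0.2 nM before substrate addition; compound: single dose, 5.6 µM; times: 25 °C, 15 min preincubation, 25 min reaction; signal: Epi-absorbance via hydrolysed-nitrocefin quenching of white-plate fluorescence, 480/530 nm, EDTA stop; benchmarks: DMSO with and without IMP-1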
CR mimetic SO: lowers age-related superoxide in aged yeast cells | S. cerevisiae aged cells, superoxide DHE fluorescence; stronger effect = lower value | superoxide response (% of plate mean), % at 10 µM | AID 2690 | 330,000 compounds, 0.18% hits;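 active = superoxide response under a set limit, about three screen SD below normal, cut at about 65% in these data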;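 note: yeast aged for seven days with compound at 30 °C before DHE staining; 100% = average MFI of all compound-treated wells on the plate with controls excluded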
PHOSPHO1 block: PHOSPHO1 (human) inhibition | inhibition, % at 13.3 µM | 290,000 compounds, 1.1% hits | recombinant PHOSPHO1, absorbance phosphatase assay | Q8TCT1; in the data active = inhibition above about 60%
Target sequence (Q8TCT1 whole entry, looked up): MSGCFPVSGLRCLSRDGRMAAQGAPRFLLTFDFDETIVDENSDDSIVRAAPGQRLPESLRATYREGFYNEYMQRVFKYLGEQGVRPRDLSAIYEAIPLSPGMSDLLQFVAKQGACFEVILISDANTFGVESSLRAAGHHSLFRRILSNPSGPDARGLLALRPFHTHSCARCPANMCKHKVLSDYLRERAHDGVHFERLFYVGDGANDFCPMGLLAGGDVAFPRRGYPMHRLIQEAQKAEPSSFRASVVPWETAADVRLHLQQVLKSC
PvdQ inh: blocks Pseudomonas aeruginosa PvdQ acylase activity; AID 488965; inhibition, % at 10 µM; purified PvdQ acylase, fluorescence plate reader; 340,000 compounds, 0.063% hits; in the data active = inhibition above about 30%, passing the limit was not always enough;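 note: 0% = vehicle neutral wells and 100% = reference inhibitor wells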
VIM-2 inh: blocks Pseudomonas aeruginosa VIM-2 metallo-beta-lactamase; purified VIM-2, nitrocefin hydrolysis, epi-absorbance fluorescence; inhibition, % at 5.6 µM; 290,000 compounds, 0.89% hits; AID 1527;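 active = inhibition above the mean of all tested compounds plus 3 SD, cutoff set per screening run, cut at about 7.5% in these data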;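 note: red hydrolysis product quenches plate fluorescence so inhibitors raise well fluorescence; 0% = enzyme with DMSO and 100% = DMSO without enzyme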
The depositor's hits bear a star. The list is not random: actives were taken first. Their share in the collection is about 2.2%.

For COCCn1c(C)cc(C2=NNC(=Nc3ccccc3)SC2)c1C the results were IMP-1 inh -1.3, CR mimetic SO 89.5, PHOSPHO1 block 102.5*, PvdQ inh -7.2 and VIM-2 inh 0.1.
For CCOc1ccc(-c2nnc(SCC(=O)Nc3ccc4c(c3)c3ccccc3n4CC)n2N)cc1 the results were IMP-1 inh -3.8, CR mimetic SO 98.1, PHOSPHO1 block 79.2*, PvdQ inh 9.9 and VIM-2 inh -3.2.
O=C(Cc1cccc(C(F)(F)F)c1)Nc1cc(S(=O)(=O)N2CCOCC2)ccc1N1CCCC1 was read as CR mimetic SO 88.3 and PvdQ inh -15.5.
Screening O=C(NCCSCc1ccco1)Nc1ccccc1 returned IMP-1 inh -1.8, CR mimetic SO 84.6, PHOSPHO1 block 73.5*, PvdQ inh -13.2 and VIM-2 inh 0.1.
Screening COc1cccc(-c2nnc(SCC(=O)NCc3ccc4c(c3)OCO4)n2Cc2ccco2)c1 returned IMP-1 inh -5.0, CR mimetic SO 119.5, PHOSPHO1 block 76.1*, PvdQ inh -20.7 and VIM-2 inh -3.1.
Screening O=C(COC(=O)c1ccccc1Cc1ccccc1)NC1CCS(=O)(=O)C1 (stereo not drawn) returned IMP-1 inh 1.5, CR mimetic SO 88.1, PHOSPHO1 block 32.6, PvdQ inh 16.0 and VIM-2 inh 0.7.
`CCOC(=O)c1cnc2c(C)c(C)ccc2c1NCCN1CCOCC1` gave IMP-1 inh -2.5, PHOSPHO1 block 49.9, PvdQ inh -14.0 and VIM-2 inh 8.6*.
Screening CCCCn1c(N)c(N(C(=O)CSc2nncn2-c2ccccc2)C2CCCC2)c(=O)[nH]c1=O returned PvdQ inh -6.5.
For CCN(CC)S(=O)(=O)c1cccc(C(=O)N/N=C2\CC(=O)CC(C)(C)C2)c1 the results were IMP-1 inh 1.5, CR mimetic SO 101.0, PHOSPHO1 block -24.8, PvdQ inh -3.3 and VIM-2 inh 1.1.
Screening CC(C)(C)N1C(=O)c2ccc(C(=O)Nc3cc(C(=O)O)cc(C(=O)O)c3)cc2C1=O returned IMP-1 inh -3.7, CR mimetic SO 98.0, PHOSPHO1 block 23.5, PvdQ inh -10.5 and VIM-2 inh 0.2.
Screening COc1ccc(NC(=O)OCCn2c([N+](=O)[O-])cnc2C)cc1 returned IMP-1 inh -3.2, CR mimetic SO 124.8, PHOSPHO1 block -23.5, PvdQ inh -3.8 and VIM-2 inh -1.3.
Screening CC(C)(C)c1nnc2sc(SC/C(O)=C(\C#N)c3nc4ccccc4[nH]3)nn2c1=O returned IMP-1 inh -6.0, CR mimetic SO 98.4, PHOSPHO1 block 71.3*, PvdQ inh -4.7 and VIM-2 inh -3.0.
CCN(CC)S(=O)(=O)c1cccc(-c2n[nH]c(=S)n2/N=C/c2ccc(OC)cc2)c1 was read as IMP-1 inh -4.2, CR mimetic SO 106.8, PHOSPHO1 block 83.3*, PvdQ inh -7.9 and VIM-2 inh -3.4.
Screening CCN(CC)C(=O)Cn1cc([N+](=O)[O-])cc1[N+](=O)[O-] returned PvdQ inh -11.1.
CCc1ccc2c(CC(=O)Nc3nnc(C4CC4)s3)coc2c1 was read as IMP-1 inh 61.0*, CR mimetic SO 110.0, PHOSPHO1 block 19.2, PvdQ inh -11.8 and VIM-2 inh -3.3.
For O=C(Nc1ccc2c(c1)OCO2)c1cc(-c2ccc(O)cc2)on1 the results were IMP-1 inh -1.4, CR mimetic SO 108.6, PHOSPHO1 block 47.9, PvdQ inh -2.0 and VIM-2 inh -2.2.
Screening CCOCCCNC(=S)NCCNc1nc2c(C)cccc2cc1C#N returned IMP-1 inh -2.1, CR mimetic SO 115.6, PHOSPHO1 block 61.0*, PvdQ inh 11.0 and VIM-2 inh 1.6.
For COc1ccc2c(c1)OC[C@H]1[C@H]2N2C(=O)CN(CCc3c[nH]c4ccccc34)C(=O)[C@@]2(C)[C@H]1c1ccccc1 the results were CR mimetic SO 87.8 and PvdQ inh -4.4.
CCCCNC(=S)NNC(=O)c1nn(C)cc1Cl was read as IMP-1 inh -1.6, CR mimetic SO 89.1, PHOSPHO1 block -19.8, PvdQ inh -1.7 and VIM-2 inh -3.6.
N=C1c2ccccc2CN1NC(=O)CC12CC3CC(CC(C3)C1)C2 was read as IMP-1 inh 0.1, CR mimetic SO 56.4*, PHOSPHO1 block 0.2, PvdQ inh 2.7 and VIM-2 inh -1.9.
For Nn1c(C2COc3ccccc3O2)n[nH]c1=S (stereo not drawn) the results were IMP-1 inh -2.8, CR mimetic SO 98.5, PHOSPHO1 block 78.2*, PvdQ inh -9.9 and VIM-2 inh -3.6.
